This is an account of results in ChEMBL document CHEMBL1152276, “Substituted 2-imino-5-arylidenethiazolidin-4-one inhibitors of bacterial type III secretion” (J Med Chem, 2008).

Active and inactive are the calls of the source. No cut-off for these calls is given here.

Tested on in one test: not listed separately
The experiment in a line: Inhibition of Salmonella enterica serovar Typhimurium type 3 secretion system-mediated SipA protein secretion by Western blotting. Further details: species or system Salmonella enterica subsp. enterica serovar Typhimurium.
Conditions: not given
The method in brief: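 Bacteria were grown 18 h in LB broth and pelleted, and culture supernates were 0.2 μm-filtered. Proteins were precipitated with 10% TCA on ice for 30 min, centrifuged, acetone-washed and resolved by SDS-PAGE. Western blots were probed with polyclonal anti-SipA. IC50 was calculated from percent inhibition of secreted SipA using at least 3 inhibitor concentrations.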
Background: In western blotting, separated proteins are transferred to a membrane and probed.
In the case of `COc1cc(/C=C2\S/C(=N\c3ccccc3)N(c3ccc(CN)cc3)C2=O)cc(OC)c1O`, the IC50 (in general, the concentration at which inhibition is half-maximal) turned out to be 52 µM.

In turn, `COc1cc(/C=C2\S/C(=N\c3ccccc3)N(c3ccc(CNC(=O)OC(C)(C)C)cc3)C2=O)cc(OC)c1O` gave an IC50 of 45 µM.

`COc1cc(/C=C2\S/C(=N\c3ccccc3)N([C@@H](C)C(=O)N[C@@H](CCCNC(=N)N)C(N)=O)C2=O)cc(OC)c1O` had an IC50 of 77 µM.

Take `COc1cc(/C=C2\S/C(=N\c3ccccc3)N([C@H](Cc3ccc(-c4ccccc4)cc3)C(=O)N[C@@H](CCCNC(=N)N)C(N)=O)C2=O)cc(OC)c1O`: half-maximal inhibition (IC50) was put at 8 µM.

Molecule `COc1cc(/C=C2\S/C(=N\c3ccccc3)N([C@H](C)C(=O)N[C@@H](CCCN)C(N)=O)C2=O)cc(OC)c1O` yielded an IC50 of 9 µM.

Molecule `COc1ccc(/C=C2\S/C(=N\c3ccccc3)N(c3ccccc3)C2=O)cc1OC` showed an IC50 of 278 µM.

Regarding `COc1ccc(N2C(=O)/C(=C/c3cc(OC)c(O)c(OC)c3)S/C2=N\c2ccccc2)cc1`, the midpoint of inhibition, the IC50, lay at 51 µM.

In the case of `COc1ccc(N2C(=O)/C(=C/C(C)(C)C)S/C2=N\c2ccccc2)cc1`, the IC50 worked out at 160 µM.

Molecule `COc1cc(/C=C2\S/C(=N\c3ccccc3)N(C(C(=O)N[C@@H](Cc3ccc(O)cc3)C(N)=O)C(C)C)C2=O)cc(OC)c1O` (stereo partly specified) showed an IC50 of 52 µM.

For the molecule `COc1cc(/C=C2\S/C(=N\c3ccccc3)N(C(Cc3ccc(-c4ccccc4)cc3)C(=O)N[C@@H](CCCN)C(N)=O)C2=O)cc(OC)c1O` (single isomer, unassigned), the IC50 came to 55 µM.

Regarding `COc1cc(/C=C2\S/C(=N\c3ccccc3)N(C(C)C(=O)N[C@@H](Cc3c[nH]c4ccccc34)C(N)=O)C2=O)cc(OC)c1O` (stereo in doubt; 44a), the IC50 amounted to 30 µM.

`COc1cc(/C=C2\S/C(=N\c3ccccc3)N(C(CCCNC(=N)N)C(=O)N3Cc4ccccc4C[C@H]3C(N)=O)C2=O)cc(OC)c1O` (stereo partly specified) yielded an IC50 of 115 µM.

Turning to `COc1cc(/C=C2\S/C(=N\c3ccccc3)N([C@@H](C)C(=O)N[C@@H](CCCN)C(N)=O)C2=O)cc(OC)c1O`, the IC50 worked out at 16 µM.

Regarding `COc1cc(/C=C2\S/C(=N\c3ccccc3)N([C@@H](Cc3ccc(-c4ccccc4)cc3)C(=O)N[C@@H](CCCNC(=N)N)C(N)=O)C2=O)cc(OC)c1O`, half-maximal inhibition (IC50) was put at 3 µM.

`CC(C)(C)/C=C1\S/C(=N\c2ccccc2)N(c2ccccc2)C1=O` registered an IC50 of 244 µM.

With `COc1cc(/C=C2\S/C(=N\c3ccccc3)N([C@@H](C)C(=O)N[C@@H](C)C(N)=O)C2=O)cc(OC)c1O`, inhibition was half-maximal at 62 µM (IC50).

Turning to `COc1ccc(N2C(=O)/C(=C/C3CCCCC3)S/C2=N\c2ccccc2)cc1`, the midpoint of inhibition, the IC50, lay at 278 µM.

As for `O=C1/C(=C/c2ccc(Cl)cc2)S/C(=N\c2ccccc2)N1c1ccccc1`, the IC50 came to 322 µM.

`CSc1ccc(/C=C2\S/C(=N\c3ccccc3)N(c3ccccc3)C2=O)cc1` displayed an IC50 of 26 µM.

For the molecule `COc1cc(/C=C2\S/C(=N\c3ccccc3)N(CCCCCCN)C2=O)cc(OC)c1O`, the IC50 came out at 54 µM.

For the molecule `COc1cc(/C=C2\S/C(=N\c3ccccc3)N([C@@H](C)C(=O)N[C@@H](Cc3ccc(O)cc3)C(N)=O)C2=O)cc(OC)c1O`, the IC50 worked out at 112 µM.

`COc1cc(/C=C2\S/C(=N\c3ccccc3)N(CC(=O)O)C2=O)cc(OC)c1O` yielded an IC50 of 36 µM.

`COc1cc(/C=C2\S/C(=N\c3ccccc3)N([C@@H](CCCN)C(=O)N[C@@H](C)C(N)=O)C2=O)cc(OC)c1O` yielded an IC50 of 32 µM.

For the molecule `COc1ccc(/N=C2\S/C(=C\c3ccncc3)C(=O)N2c2ccccc2)cc1`, the IC50 worked out at 137 µM.

Turning to `COc1cc(/C=C2\S/C(=N\c3ccccc3)N(C(CCCN)C(=O)N[C@@H](CC3CNc4ccccc43)C(N)=O)C2=O)cc(OC)c1O` (mixture of isomers), the midpoint of inhibition, the IC50, lay at 56 µM.

`COc1cc(/C=C2\S/C(=N\c3ccccc3)N(CCCC(=O)OC(C)(C)C)C2=O)cc(OC)c1O`: it took 4 µM to reach half-maximal inhibition (IC50).

The molecule `COc1cc(/C=C2\S/C(=N\c3ccccc3)N(C(CCCNC(=N)N)C(=O)N3CSC[C@H]3C(N)=O)C2=O)cc(OC)c1O` (stereo partly specified) showed an IC50 of 65 µM.

For the molecule `COc1cc(/C=C2\S/C(=N\c3ccccc3)N([C@@H](CCC(=O)O)C(=O)N[C@@H](Cc3ccc(-c4ccccc4)cc3)C(N)=O)C2=O)cc(OC)c1O`, the half-maximal inhibitory concentration (IC50) is 50 µM.

`O=C1/C(=C/C2CCCCC2)S/C(=N\c2ccccc2)N1c1ccccc1` came in with an IC50 of 225 µM.

In turn, `COc1cc(/C=C2\S/C(=N\c3ccccc3)N([C@@H](CCCN)C(=O)N[C@@H](Cc3ccc(-c4ccccc4)cc3)C(N)=O)C2=O)cc(OC)c1O` had an IC50 of 13 µM.

As for `COc1cc(/C=C2\S/C(=N\c3ccccc3)N([C@H](C)C(=O)N[C@@H](CCCNC(=N)N)C(N)=O)C2=O)cc(OC)c1O`, inhibition was half-maximal at 38 µM (IC50).

The molecule `COc1cc(/C=C2\S/C(=N\c3ccccc3)N(CCCC(=O)O)C2=O)cc(OC)c1O` gave an IC50 of 66 µM.

`COc1cc(/C=C2\S/C(=N\c3ccccc3)N(C(CCCN)C(=O)N[C@H](CC3CNc4ccccc43)C(N)=O)C2=O)cc(OC)c1O` (mixture of isomers) registered an IC50 of 52 µM.

Molecule `COc1cc(/C=C2\S/C(=N\c3ccc(CN)cc3)N(c3ccccc3)C2=O)cc(OC)c1O` yielded an IC50 of 101 µM.

As to `COc1cc(/C=C2\S/C(=N\c3ccccc3)N([C@@H](CCCNC(=N)N)C(=O)N[C@@H](Cc3ccc(-c4ccccc4)cc3)C(N)=O)C2=O)cc(OC)c1O`, the midpoint of inhibition, the IC50, lay at 50 µM.

As for `COc1cc(/C=C2\S/C(=N\c3ccccc3)N(C(CCCNC(=N)N)C(=O)N[C@@H](C)C(N)=O)C2=O)cc(OC)c1O` (stereo partly specified), the IC50 turned out to be 41 µM.

As for `O=C1/C(=C/c2ccncc2)S/C(=N\c2ccccc2)N1c1ccccc1`, inhibition was half-maximal at 376 µM (IC50).

On to `COc1cc(/C=C2\S/C(=N\c3ccccc3)N(C(C)C(=O)N[C@@H](Cc3c[nH]c4ccccc34)C(N)=O)C2=O)cc(OC)c1O` (stereo in doubt; 44b), for which the midpoint of inhibition, the IC50, lay at 29 µM.

Consider `COc1cc(/C=C2\S/C(=N\c3ccccc3)N(c3ccccc3)C2=O)cc(OC)c1O`, for which the IC50 is 83 µM.

The test system of the next test is Salmonella enterica subsp. enterica serovar Typhimurium. The experiment in a line: Inhibition of Salmonella enterica serovar Typhimurium type 3 secretion system-mediated SipA protein secretion at 1 uM by Western blotting.
Conditions: not given
As to `COc1cc(/C=C2\S/C(=N\c3ccccc3)N(CC(=O)O)C2=O)cc(OC)c1O`, the outcome was Active.

For the molecule `COc1cc(/C=C2\S/C(=N\c3ccccc3)N(CCCC(=O)OC(C)(C)C)C2=O)cc(OC)c1O`, the outcome was Active.

In the next test the test system is Salmonella typhimurium. As to the kind of experiment: Growth inhibition of Salmonella enterica serovar Typhimurium ATCC 14028 up to 1 mM. The conditions noted are these: Salmonella enterica subsp. enterica serovar Typhimurium. It counts as functional, organism-based. The method in brief: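 Aliquots (30 μL) of a 2 mL overnight culture were dosed with 0.1, 1.0, 2.0, 3.0, 6.0 or 15.0 μL of compound in DMSO. DMSO alone in LB served as the control.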
As to `COc1cc(/C=C2\S/C(=N\c3ccccc3)N(c3ccc(CN)cc3)C2=O)cc(OC)c1O`, the outcome was inactive.

Regarding `COc1cc(/C=C2\S/C(=N\c3ccccc3)N(c3ccc(CNC(=O)OC(C)(C)C)cc3)C2=O)cc(OC)c1O`, the outcome was inactive.

Regarding `COc1cc(/C=C2\S/C(=N\c3ccccc3)N([C@@H](Cc3ccc(-c4ccccc4)cc3)C(=O)N[C@@H](CCCNC(=N)N)C(N)=O)C2=O)cc(OC)c1O`, the result was inactive.

Regarding `COc1cc(/C=C2\S/C(=N\c3ccccc3)N([C@@H](CCCN)C(=O)N[C@@H](Cc3ccc(-c4ccccc4)cc3)C(N)=O)C2=O)cc(OC)c1O`, the result was inactive.

On to `COc1cc(/C=C2\S/C(=N\c3ccccc3)N(c3ccccc3)C2=O)cc(OC)c1O`, for which the outcome was inactive.
